Candida biofilm: clotrimazole potentiators killing Candida biofilms, primary screen, with clotrimazole, Alamar Blue; actives 0.14% (n = 85,000); C. albicans biofilm + clotrimazole; AID 834, 2007; inhibition, % at 6 µM;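 active = inhibition above 20%; inactive = inhibition below 20%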;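 note: preformed 24 hr biofilms exposed to compound for 48 hr; 0% = biofilm without compound and 100% = blank killed by clotrimazole plus chlorhexidine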
HCT116 PTEN-null: growth suppression of PTEN-null HCT116, primary screen, cell-based, CellTiter-Glo; HCT116 PTEN-null viability, 60 h; stronger effect = lower value; viability, % at 10 µM; actives 1.2% (n = 140,000);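 active = viability at or below a set limit, 4 SD under the median of all tested compounds, cut at about 3.7% in these data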;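 note: PTEN knockout HCT116 line with beta catenin targeted HCT116 as companion control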
bCat KO growth: primary screen for growth suppressors in beta-catenin knockout HCT116 cells (colon tumor, human). HCT116 beta-catenin knockout viability, CellTiter-Glo, 60 h; stronger effect = lower value. viability, % at 10 µM. actives 1.5% (n = 140,000);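 active = viability at or under a set limit, the compound median less 4 SD, cut at about 6% in these data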;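 note: 0% = Hyamine 1622 control at 20 µM and 100% = untreated cell control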
Fibroblast inh: antiproliferative effect on LL 47 fibroblasts – human, LL 47 cells, CellTiter-Glo luminescence, primary screen; viability, % at 10 µM; AID 719, 2007; actives 1.1% (n = 85,000); LL 47 human lung fibroblast viability, ATP luminescence; stronger effect = lower value;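 active = viability at or below 50% in the single dose screen; inactive = viability above 50%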;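 note: compound exposure lasted 72 h before the ATP readout; 100% = median luminescence of untreated cell-only wells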
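Test system: LL 47 human lung fibroblasts / Incubation: 72 h compound exposure at 37 °C after overnight plating / Technique: luminescent ATP detection, CellTiter-Glo / Compound dosing: 0.1% DMSO in all compound wells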
H69AR growth 86K: proliferation blockers of H69AR lung cancer cells, primary screen, cell-based, human, 86K library. H69AR lung tumor viability, ATP luminescence, 72 h; stronger effect = lower value. actives 6% (n = 85,000). AID 598, 2007. viability, % at 10 µM;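 active = viability at or below 40%; inactive = viability above 40%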;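 note: multidrug resistant small cell line overexpressing MRP-1 efflux transporter; 100% = mean luminescence of untreated control wells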
HUVEC inhibit: inhibitors of HUVEC proliferation, primary screen, cell-based, 384-well; actives 1.1% (n = 86,000); CellTiter-Glo luminescence, 72 h; stronger effect = lower value; AID 648, 2007; viability, % at 10 µM (by protocol);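 active = viability at or below 30%; inactive = viability above 30%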;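 note: 100% = median luminescence of DMSO-only cell control wells on each plate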
* marks the source's active call; other numbers are inactive results; . = not tested or not shown. This is one part of a sample in which hits are shown more often than they occur.

SMILES	Candida biofilm	HCT116 PTEN-null	bCat KO growth	Fibroblast inh	H69AR growth 86K	HUVEC inhibit
Cc1ccc(NC(=O)CCn2ccc([N+](=O)[O-])n2)nc1	.	85	88	.	.	.
Cn1c(=O)[nH]c(=O)c2c1nc(CN1CCN(c3cccc(Cl)c3)CC1)n2CCCc1ccccc1	11	75	67	95	57	82
N=C1N(/N=C/c2ccccc2)C(=Nc2ccccc2)C(=S)N1c1ccccc1	-1	73	78	62	1.6*	66
COc1ccccc1-c1nc(-c2ccccn2)no1	12	38	43	53	40*	60
COC(=O)c1sccc1NC(=O)c1ccc2c(c1)OCO2	6	89	97	29*	39*	64
CCCOc1ccc(-c2nc(C#N)c(NCCCn3ccnc3)o2)cc1	3	17	78	90	50	28*
CCOC(=O)N/N=C/c1cn(Cc2ccc(Cl)cc2)c2ccccc12	.	95	91	.	.	.
Cc1ccc2nc(-c3cccc(NC(=O)c4ccco4)c3)[nH]c2c1	2	64	75	.	21*	60
O=C(N/N=C/c1ccc([N+](=O)[O-])s1)c1cccnc1	.	2.8*	3.3*	.	.	.
Cc1nc(N2CCC3(CC2)OCCO3)c2nnn(Cc3ccccc3F)c2n1	11	82	82	96	35*	113
O=C(O)c1ccc2c3c(ncnc13)-c1ccccc1C2=O	-3	15	33	23*	65	41
Oc1ccc(CNc2ccccc2F)c2cccnc12	-6	13	16	74	28*	94
COc1ccc(-n2nnnc2SCC(=O)c2ccc(O)c(O)c2)cc1	8	24	21	89	26*	61
CCCCOC(=O)C(C)c1c(C)[nH]c(=S)[nH]c1=O (stereo not given)	6	90	98	104	96	98
Cc1ccc(C)c(-n2nnnc2Sc2nnnn2-c2ccccc2)c1	10	1.8*	2.0*	24*	2.3*	15*
Cc1ccc2oc(=O)c3cnn(CC(=O)N(CCC(C)C)Cc4ccco4)c3c2c1	6	90	94	97	38*	71
Cc1ccc(CNc2ccc3c(c2)OCO3)c(C)c1	-3	14	9	95	30*	61
CCCNC(=O)NC(=O)CSc1ccc2c(c1)OCCO2	4	101	93	101	78	100
N#Cc1cc(C(=O)c2ccccc2OCC(=O)Nc2ccccc2Cl)cn(C2CCCCC2)c1=O	.	75	75	.	.	.
O=C(CSc1n[nH]c(-c2ccccc2O)n1)N1CCCc2ccccc21	3	39	36	100	25*	53
COc1ccccc1C(=O)N1CCN(c2cccc(C(F)(F)F)c2)CC1	2	25	19	63	15*	63
O=C(c1cnn2c1NC(c1ccco1)CC2C(F)(F)F)N1CCN(c2cccc(Cl)c2)CC1 (stereo not given)	.	39	62	88	14*	58
COc1cnn(-c2ccccc2)c(=O)c1N(C)C	6	92	88	92	88	83
COc1ccccc1N1CCN(C(=O)c2oc3cc(C)cc(C)c3c2C)CC1	10	64	69	91	23*	80
CCn1c(NC(=O)c2cccs2)nc2ccccc21	2	21	20	65	33*	79
SMILES	Candida biofilm	HCT116 PTEN-null	bCat KO growth	Fibroblast inh	H69AR growth 86K	HUVEC inhibit
CNCc1ccccc1Sc1cccc2ccccc12	.	7	16	.	.	.
Cc1ccc(SCc2cc(=O)[nH]c(Nc3nc(C)c4cccc(C)c4n3)n2)cc1	.	78	62	.	.	.
CCN1CCN(Cc2nc3c(c(=O)[nH]c(=O)n3C)n2Cc2ccccc2Cl)CC1	-3	.	.	91	77	93
CC1=C(C(=O)OC2CCCC2)C(c2ccc(C)o2)C2=C(CC(c3cccs3)CC2=O)N1 (stereo not given)	.	73	73	85	35*	93
CSc1nc(-c2ccccc2O)nc(-c2ccccc2O)n1	4	.	.	93	89	84
Cc1ccc(-n2nc3c([n+]2[O-])CCc2c-3no[n+]2[O-])cc1	-2	19	26	94	38*	97
CCOC(=O)/C=C1\SCC(=O)N1CC(=O)NC(C)c1ccc(F)cc1 (stereo not given)	.	84	88	.	.	.
CCN(CC)CCCNC(=O)c1cn(CCOC)c(=O)c2c1c1ccccc1n2C	3	94	92	93	81	93
COC(=O)CC(NS(=O)(=O)c1cccs1)c1ccccc1Cl (stereo not given)	.	100	97	.	.	.
O=C(CSc1nnc(Nc2ccccc2F)s1)NCc1ccco1	4	80	72	99	71	92
CCCCN(CCCC)c1nc(OC)nc(-n2nnc(C(C)=O)c2C)n1	0	57	63	99	37*	80
COC(=O)c1ccc(C)c(NS(=O)(=O)c2ccc(OC)cc2)c1	0	17	17	56	37*	46
O=C(Nc1ccn(Cc2ccccc2F)n1)c1ccc(COc2ccccc2Cl)cc1	.	17	5.9*	.	.	.
COc1ccc(-c2nc3ccccc3[nH]2)cc1	2	46	47	64	45	64
COc1ccccc1/C=c1\sc2nc(-c3cccs3)nn2c1=O	8	.	.	92	99	83
CCOC(=O)c1c(NC(=O)CSc2n[nH]c(CNc3ccccc3)n2)sc(C)c1C	3	14	24	74	31*	46
Cc1ccc(S(=O)(=O)Cn2nnnc2C(C(C)C)N2CCN(c3nc4ccccc4s3)CC2)cc1 (stereo not given)	8	76	68	92	27*	85
CC1=Nc2ccccc2/C1=C/c1sc(=N)n(-c2nccs2)c1O	1	2.3*	3.9*	52	2.9*	52
Cc1csc(NC(=O)CSc2nnc(-c3ccoc3C)n2Cc2ccco2)n1	7	79	86	101	82	84
COc1ccc(CNCc2cc3c(C(C)(C)C)nn(-c4ccccc4)c3[nH]c2=O)cc1	4	0.6*	0.5*	69	24*	72
CCn1c(SCC(=O)O)nnc1-c1ccc2[nH]c(C)c(C)c2c1	.	97	93	.	.	.
COCCCN1CCN(C2Cc3ccccc3Sc3ccc(Cl)cc32)CC1 (stereo not given)	.	26	23	.	.	.
